Screening results deposited in PubChem BioAssay by Sanford-Burnham Center for Chemical Genomics.
Most compounds without a hit are left out; they make up all but 0.64% or so of the library.
TNAP act hi DEA = increases human TNAP activity under high phosphate acceptor concentration. activation factor at 20 µM. 200,000 tested, under 10 active. AID 1136. purified TNAP, CDP-star luminescence, 1 M DEA, 30 min; active compounds read high; 0 = EDTA background, 1 = DMSO-only activity;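 active means activation factor at least 2 at 20 µM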
Target sequence (P05186 whole entry, looked up): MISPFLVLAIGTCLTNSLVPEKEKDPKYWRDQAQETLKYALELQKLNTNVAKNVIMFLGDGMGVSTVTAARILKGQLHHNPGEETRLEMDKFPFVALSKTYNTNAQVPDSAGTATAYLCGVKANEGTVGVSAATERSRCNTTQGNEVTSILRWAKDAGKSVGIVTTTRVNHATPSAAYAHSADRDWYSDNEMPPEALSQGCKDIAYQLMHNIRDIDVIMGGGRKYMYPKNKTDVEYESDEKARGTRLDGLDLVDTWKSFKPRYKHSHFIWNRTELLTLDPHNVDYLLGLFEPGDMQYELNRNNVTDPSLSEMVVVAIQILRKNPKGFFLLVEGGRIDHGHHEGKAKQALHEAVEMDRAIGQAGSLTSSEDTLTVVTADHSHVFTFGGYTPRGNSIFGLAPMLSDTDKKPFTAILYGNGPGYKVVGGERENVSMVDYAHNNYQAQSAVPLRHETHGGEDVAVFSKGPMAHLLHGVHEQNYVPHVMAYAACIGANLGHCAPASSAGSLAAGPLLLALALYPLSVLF
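Measured by: Luminescent substrate turnover signal | Test system: Human TNAP | Input: TNAP 1/800 final | Dosing: 20 µM single point | Schedule: 30 min, room temperature | Controls: EDTA wells as negative control, DMSO wells as positive control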
PMI act hi M6P = PMI (human) activation, high substrate. coupled PMI enzyme assay, resazurin fluorescence, 20 min; active compounds read high; 1 = untreated enzyme, 0 = substrate-free blank. activation factor at 20 µM. actives 0.34% (n = 190,000). AID 1216;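 active means activation factor of 2 or more at 20 µM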
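Test system: human phosphomannose isomerase with PGI, G6PDH, diaphorase coupling enzymes; Amount: PMI at 15 ng/mL final; Reagent: Mannose-6-phosphate 1.0 mM (near-saturating) plus 0.22 mM NADP+; Timing: 20 min, room temperature; Technique: resorufin fluorescence at Ex 544/Em 590 nm; Dosing: 20 µM single dose.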
TNAP inh hi DEA = TNAP (human) inhibition, high acceptor | AID 1135 | actives 0.03% (n = 200,000) | inhibition, % at 20 µM | P05186 | purified TNAP, CDP-star luminescence, 1 M DEA;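 active means over 50% inhibition of tissue-nonspecific alkaline phosphatase at 20 µM in the single-dose screen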
PMI act = activators of human phosphomannose isomerase; purified human PMI, coupled resazurin fluorescence, 20 min; active compounds read high; 1 = vehicle control, 0 substrate-free wells; P34949; actives 0.005% (n = 190,000); activation factor at 20 µM; AID 1214;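 active means activation factor of 2 or more at 20 µM, relative to plate controls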
TNAP inh noacc = blocks human TNAP activity with no phosphate acceptor present. P05186. purified TNAP, CDP-star luminescence, 30 min. inhibition, % at 20 µM. actives 0.26% (n = 200,000);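 active means tissue-nonspecific alkaline phosphatase inhibition above about 50% at 20 µM in the single-dose screen, limit read from the data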
Large screens that a line does not name were inactive.

COc1ccc(CCN=C(N)NS(=O)(=O)c2ccc(F)cc2)cc1	none
O=C1NC(=Nc2ccccc2)S/C1=C\C=C\c1ccco1	TNAP inh noacc 56
O=Cc1c(Cl)[nH]c(=O)n1-c1ccccc1	none
CCOC(=O)C1=C(C)NC2=C(C(=O)CC(C)(C)C2)C1c1ccc2c(c1)CCCN2C (configuration not stated)	PMI act hi M6P 2
NC1=NC(=O)/C(=C\c2cc([N+](=O)[O-])ccc2Cl)S1	none
CSc1nc(-c2ccccc2)nn1C(=O)c1ccccc1	TNAP inh noacc 56
c1ccc(-c2n[nH]c3ccccc23)cc1	TNAP inh noacc 90
Cc1ccc2cc3c(N)c(C(=O)N4CC(=O)Nc5ccccc54)sc3nc2c1	PMI act hi M6P 2.1
Cn1cc(CC(=O)NCCN2CCOCC2)c2ccccc21	none
Cc1ccc(C(=O)c2cn[nH]c2-c2ccccc2O)cc1	none
CN(CC(=O)Nc1ccc(N2CCOCC2)cc1)CC(=O)Nc1ccccc1C#N	TNAP inh noacc 50
O=[N+]([O-])/C(=C\Nc1ccccc1Cl)S(=O)(=O)c1ccccc1	PMI act hi M6P 2.4
CCOC(=O)c1nc2cc3n(c(CC(C)C)c-2c1C)CC(C)=C3C	PMI act hi M6P 2.4
C/C(=N\Nc1ccc(F)cc1F)c1ccccc1O	PMI act hi M6P 2.3
O=C(NNc1ccc(C2CCCCC2)cc1)C(O)(c1ccccc1)c1cccs1 (configuration not stated)	PMI act hi M6P 2.1
Nc1ccc(C(=O)N/N=C/c2sc(N3CCOCC3)nc2-c2ccccc2)cc1	none
O=C(N/N=C/c1ccncc1)c1cccc(NC(=O)c2ccc(Cl)cc2)c1	PMI act hi M6P 2.4
NNc1nc(-c2ccccc2)cs1	PMI act hi M6P 2
O=c1c(N2CCOCC2)coc2ccccc12	PMI act hi M6P 2.8 (no result: TNAP act hi DEA, TNAP inh hi DEA)
O=C(c1cc(-c2ccccc2)n[nH]1)N1CCc2c([nH]c3ccccc23)C1c1ccccn1 (configuration not stated)	TNAP inh noacc 62
CSc1n[nH]c(NC(C)=O)n1	TNAP inh noacc 50
CC/C(=C/c1sc2ccccc2[n+]1CC)SC	PMI act hi M6P 2
CC(C)OC(=O)CC1C(=O)NCCN1C(=S)NC(=O)c1cccs1 (configuration not stated)	none
CCCCOc1ccc(/C=C/C2=CC(C)(C)NC(=S)N2)cc1OCC	PMI act hi M6P 2
Cc1ccc2nc3sc(C(=O)N4CCOCC4)c(N)c3cc2c1	PMI act hi M6P 2
CSc1nc(-c2ccccc2)nn1S(=O)(=O)c1ccc(Cl)cc1	none
Cc1ccc(C(=O)N2CCN(c3ncccn3)CC2)cc1S(=O)(=O)N1CCCCC1	none
CCOC(=O)c1cc2c(=O)n3ccccc3nc2n(CCOC)c1=NC(=O)c1ccncc1	none
Cc1n[nH]c(C)c1S(=O)(=O)N1CCN(C(=O)c2ccco2)CC1	TNAP inh noacc 60
COc1ccc(Cl)cc1C(=O)NC(=S)Nc1cc(-c2nc3ccccc3[nH]2)ccc1C	none
FC(F)(F)c1ccc(Cl)c(N/N=C/c2ccc(N3CCOCC3)s2)c1	none
O=C(Cc1n[nH]c(=O)[nH]c1=O)N/N=C/c1cccc(O)c1	none
Cc1cc(C)cc(C(=O)N2CC(=O)Nc3ccccc32)c1	none
CN=c1scc(-c2ccc([N+](=O)[O-])cc2)n1/N=C/c1ccco1	none
CCc1cccc2c1NC(=O)C2(O)CC(=O)c1cccs1 (configuration not stated)	none
COc1cccc(OCC(O)CO)c1 (configuration not stated)	none
Cc1ccc(-c2ccc(C)c(N)c2C)c(C)c1N	none
CCCCN=C1NC(=O)C(CC(=O)NCCc2ccc(OC)cc2)S1 (configuration not stated)	none
O=C(COCC(=O)N/N=C/c1ccc(F)cc1)N/N=C/c1ccc(F)cc1	none
CC1=NN(c2ccc(S(=O)(=O)O)cc2C)C(=O)C1	PMI act hi M6P 2.4
Cc1cccc(NC(=O)c2ccccc2OCC(=O)N2CCCC2)c1C	none
Clc1cccc(N/N=C/c2ccc(N3CCOCC3)cc2)c1	PMI act hi M6P 2.3
CCCN(Cc1cc2ccc(C)cc2[nH]c1=O)S(=O)(=O)c1ccccc1	none
COc1ccc(C(=O)NNc2ccccc2)cc1OC	PMI act hi M6P 2.2
CC(c1ccc(F)cc1)n1c(-c2cccs2)n[nH]c1=S (configuration not stated)	none
CN=c1scc(-c2ccc(F)cc2)n1/N=C/c1ccc(O)c(O)c1	TNAP inh noacc 70
O=C(c1ccc(F)cc1)c1cn[nH]c1-c1ccccc1O	TNAP inh noacc 56
CCOC(=O)C(NS(=O)(=O)c1ccccc1)(C(F)(F)F)P(=O)(OCC(C)C)OCC(C)C (configuration not stated)	PMI act hi M6P 2
COc1ccccc1-c1nc(NC(C)=O)n[nH]1	TNAP inh noacc 93
O=C(Nc1cc(S(=O)(=O)N2CCOCC2)ccc1Cl)C(=O)c1c(-c2ccccc2)cc2ccccn12	none
CCCCc1c(C)nc2ccc(C)cc2c1SCCC(=O)O	none
O=C1C=CC(O)(c2cc(=O)c3c(O)cc(O)cc3o2)C=C1	none
O=C(N/N=C/c1cccc(O)c1)c1cc(-c2ccc3c(c2)OCO3)n[nH]1	TNAP inh noacc 95
Oc1ccc(/C=N/NC(=S)Nc2cccnc2)cc1O	TNAP inh noacc 78
O=C(c1ccco1)N1CCN(C2CCCC2)CC1	none
COC(CNC(=O)c1cc(-c2ccncc2)nc2ccc(S(=O)(=O)N3CCOCC3)cc12)OC	none
O=C1CC(/C=C/c2ccncc2)=Nc2ccccc2N1	PMI act hi M6P 2.1
CC(C)(C)N/N=C/c1c(O)n(-c2ccc(Cl)cn2)c(=O)c2ccccc12	PMI act hi M6P 2.5
CC[n+]1c(/C=C(\C)SC)sc2ccccc21	PMI act hi M6P 2
CCc1n[nH]c2c1C(=O)CC(C)(C)C2	TNAP inh noacc 51
COc1ccc(C2=Nn3c(nnc3-c3ccco3)SC2)cc1	none
CCCC(=O)n1nc(-c2ccccc2)nc1SC	none
Cc1ccc(N/N=C(\C#N)C(N)=S)cc1C	PMI act hi M6P 2.1
O=C(NCCCCO)c1ccc2c3c(cccc13)CC2	none
COc1cccc(/C=N/NC(=O)c2cc(C34CC5CC(CC(C5)C3)C4)[nH]n2)c1	TNAP inh noacc 86
O=C(Cc1ccccc1)N/N=C/c1ccc2c(c1)OCO2	none
CC(C)(C)c1ccc(-c2nc(C=O)c3ccccn23)cc1	none
COC(=O)c1ccc(S(=O)(=O)NCCSc2nnc3c4ccccc4n(C)c3n2)cc1	none
CC(=O)n1nc(-c2ccccc2)nc1NCc1ccc(N(C)C)cc1	TNAP inh noacc 50
